We go through 1 compound from ChEMBL document CHEMBL4373651, “Indole compounds with N-ethyl morpholine moieties as CB2 receptor agonists for anti-inflammatory management of pain: synthesis and biological evaluation” (Medchemcomm, 2019).

Test [1] deals with Rattus norvegicus. The experiment in a line: Antiinflammatory hyperalgesic activity against complete freund's adjuvant-induced mechanical hyperalgesic Sprague-Dawley rat model assessed as decrease in IL-1 beta production in paw skin at 10 mg/kg, ip pretreated with CFA for 24 hrs followed by compound and 0.5 mg/kg CB1 receptor antagonist, AM281 administration and measured after 1 hr by ELISA. The format is functional, organism-based. Summed up:
(§1)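 Male Sprague-Dawley rats, 180–200 g, isoflurane anaesthesia. Left hind paw given intraplantar 50% CFA (50 µL in 0.9% saline), or saline. At 24 h, single i.p. dose of drug, antagonist, combination or vehicle (2 mL kg-1). 1 h after dosing, paw skin taken and homogenised in ice-cold buffer with protease inhibitor, then centrifuged. IL-1β, IL-6 and TNF-α in supernatant by ELISA. n = 6, one-way ANOVA with Tukey test.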
(In general: In an ELISA, binding on a coated surface is turned into a signal by an enzyme label.)

A short description of test [2]: Selectivity ratio of EC50 for human CB1 receptor expressed in CHO cells coexpressing Galpha16 to EC50 for human CB2 receptor expressed in CHO cells coexpressing Galpha16. The method, boiled down: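 Ratio of EC50 values from the CB1 and CB2 cAMP assays in CHO-Gα16 cells: 30 min compound exposure at 37 °C with 1 mM IBMX and forskolin, chemiluminescent cAMP read-out, triplicates.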

For test [3], the system named is Rattus norvegicus. As to the kind of experiment: Antiinflammatory hyperalgesic activity against ip dosed complete freund's adjuvant-induced mechanical hyperalgesic Sprague-Dawley rat model assessed as decrease in IL-6 production in paw skin pretreated with CFA for 24 hrs followed by compound administration and measured after 1 hr by ELISA. The format is functional, organism-based. Summed up:
as §1

For test [4], the system named is Rattus norvegicus. The experiment in a line: Antiinflammatory hyperalgesic activity against complete freund's adjuvant-induced mechanical hyperalgesic Sprague-Dawley rat model assessed as reduction in IL-6 production in paw skin at 10 mg/kg, ip pretreated with CFA for 24 hrs followed by compound and 1 mg/kg CB2 receptor antagonist, SR144528 administration and measured after 1 hr by ELISA. The class given is functional, organism-based. Summed up: as §1

In test [5] the test system is Rattus norvegicus. As to the kind of experiment: Antiinflammatory hyperalgesic activity against complete freund's adjuvant-induced mechanical hyperalgesic Sprague-Dawley rat model assessed as decrease in IL-6 production in paw skin at 10 mg/kg, ip pretreated with CFA for 24 hrs followed by compound and 0.5 mg/kg CB1 receptor antagonist, AM281 administration and measured after 1 hr by ELISA. The format is functional, organism-based. Summed up: as §1

In test [6] the target is Cannabinoid receptor 2 (Homo sapiens, UniProt P34972). As to the kind of experiment: Agonist activity at human CB2 receptor expressed in CHO cells coexpressing Galpha16 assessed as reduction in forsklin-induced cAMP production incubated for 30 mins by cAMP Hunter assay based […] analysis. The class given is functional, cell-based. As to conditions: read-out: EC50. The method, boiled down:
(§2)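 CHO cells expressing human CB1 or CB2 with Gα16, seeded overnight at 37 °C. Test compounds in stimulation buffer with 1 mM IBMX, 0.25% BSA and forskolin, 30 min at 37 °C. Cells lysed, cAMP read by enzyme fragment complementation chemiluminescence kit. Triplicate per dilution. Efficacy relative to CP-55940 reference run twice per plate. EC50 from means.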

For test [7], the system named is Rattus norvegicus. The experiment in a line: Antiinflammatory hyperalgesic activity against ip dosed complete freund's adjuvant-induced mechanical hyperalgesic Sprague-Dawley rat model assessed as decrease in IL-1 beta production in paw skin pretreated with CFA for 24 hrs followed by compound administration and measured after 1 hr by ELISA. The format is functional, organism-based. The method, boiled down: as §1

Test [8] concerns Rattus norvegicus. The experiment in a line: Antiinflammatory hyperalgesic activity against complete freund's adjuvant-induced mechanical hyperalgesic Sprague-Dawley rat model assessed as decrease in IL-6 production in paw skin at 10 mg/kg, ip pretreated with CFA for 24 hrs followed by compound administration and measured after 1 hr by ELISA relative to control. The format is functional. The method, boiled down:
as §1

Test [9] relates to Rattus norvegicus. As to the kind of experiment: Antiinflammatory hyperalgesic activity against complete freund's adjuvant-induced mechanical hyperalgesic Sprague-Dawley rat model assessed as reduction in IL-1 beta production in paw skin at 10 mg/kg, ip pretreated with CFA for 24 hrs followed by compound and 1 mg/kg CB2 receptor antagonist, SR144528 administration and measured after 1 hr by ELISA. The class given is functional, organism-based. Summed up:
as §1

Test [10] concerns Rattus norvegicus. As to the kind of experiment: Antiinflammatory hyperalgesic activity against complete freund's adjuvant-induced mechanical hyperalgesic Sprague-Dawley rat model assessed as reduction in IL-6 production in paw skin at 0.1 mg/kg, ip pretreated with CFA for 24 hrs followed by compound administration and measured after 1 hr by ELISA. The format is functional, organism-based. The method, boiled down:
as §1

Test [11] has as its system Rattus norvegicus. The experiment in a line: Antiinflammatory hyperalgesic activity against complete freund's adjuvant-induced mechanical hyperalgesic Sprague-Dawley rat model assessed as decrease in IL-1 beta production in paw skin at 10 mg/kg, ip pretreated with CFA for 24 hrs followed by compound administration and measured after 1 hr by ELISA relative to control. The class given is functional. Summed up:
as §1

Test [12] deals with Cannabinoid receptor 1 (Homo sapiens, UniProt P21554). The experiment in a line: Agonist activity at human CB1 receptor expressed in CHO cells coexpressing Galpha16 assessed as reduction in forsklin-induced cAMP production incubated for 30 mins by cAMP Hunter assay based […] analysis. The format is cell-based. As to conditions: read-out: EC50. The method, boiled down:
as §2
(In general: cAMP levels reflect the balance of adenylyl cyclase and phosphodiesterase activity.)

The subject of test [13] is Rattus norvegicus. The experiment in a line: Antiinflammatory hyperalgesic activity against complete freund's adjuvant-induced mechanical hyperalgesic Sprague-Dawley rat model assessed as increase in paw withdraw latency at 0.0025 to 10 mg/kg, ip pretreated with CFA for 24 hrs followed by compound administration and measured at 1 hr to 12 hrs by analgesiometer analysis. The format is functional, organism-based. The method, boiled down: (§3)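 Male Sprague-Dawley rats, 180–200 g. Baseline mechanical paw withdrawal threshold taken with analgesiometer pressure on left hind paw, cut-off 250 g, endpoint complete withdrawal. Intraplantar 50% CFA (50 µL in 0.9% saline) under isoflurane. At 24 h, pre-drug threshold, then single i.p. dose of 0.0025–10 mg kg-1, antagonist combination or vehicle (2 mL kg-1). Thresholds read 1–24 h after dosing. % reversal = (post − pre)/(baseline − pre) × 100.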

The subject of test [14] is Rattus norvegicus. As to the kind of experiment: Antiinflammatory hyperalgesic activity against complete freund's adjuvant-induced mechanical hyperalgesic Sprague-Dawley rat model assessed as decrease in TNF-alpha production in paw skin at 10 mg/kg, ip pretreated with CFA for 24 hrs followed by compound and 0.5 mg/kg CB1 receptor antagonist, AM281 administration and measured after 1 hr by ELISA. The format is functional, organism-based. Summed up:
as §1

Test [15] has as its system Rattus norvegicus. As to the kind of experiment: Antiinflammatory hyperalgesic activity against complete freund's adjuvant-induced mechanical hyperalgesic Sprague-Dawley rat model assessed as increase in paw withdraw latency at 10 mg/kg, ip pretreated with CFA for 24 hrs followed by compound and 0.5 mg/kg CB1 receptor antagonist, AM281 administration by analgesiometer analysis. The format is functional, organism-based. Summed up:
as §3

For test [16], the system named is Rattus norvegicus. The experiment in a line: Antiinflammatory hyperalgesic activity against complete freund's adjuvant-induced mechanical hyperalgesic Sprague-Dawley rat model assessed as paw withdraw latency at 0.0025 to 10 mg/kg, ip pretreated with CFA for 24 hrs followed by compound administration and measured at 24 hrs by analgesiometer analysis. The format is functional, organism-based. Summed up: as §3

The subject of test [17] is Rattus norvegicus. As to the kind of experiment: Antiinflammatory hyperalgesic activity against complete freund's adjuvant-induced mechanical hyperalgesic Sprague-Dawley rat model assessed as reduction in TNF-alpha production in paw skin at 0.1 mg/kg, ip pretreated with CFA for 24 hrs followed by compound administration and measured after 1 hr by ELISA. The format is functional, organism-based. The method, boiled down:
as §1

Test [18] relates to Rattus norvegicus. The experiment in a line: Antiinflammatory hyperalgesic activity against complete freund's adjuvant-induced mechanical hyperalgesic Sprague-Dawley rat model assessed as paw withdraw latency at 10 mg/kg, ip pretreated with CFA for 24 hrs followed by compound and 1 mg/kg CB2 receptor antagonist, SR144528 administration by analgesiometer analysis. The format is functional, organism-based. Summed up: as §3

Test [19] relates to Rattus norvegicus. The experiment in a line: Antiinflammatory hyperalgesic activity against complete freund's adjuvant-induced mechanical hyperalgesic Sprague-Dawley rat model assessed as decrease in TNF alpha production in paw skin at 10 mg/kg, ip pretreated with CFA for 24 hrs followed by compound administration and measured after 1 hr by ELISA relative to control. The class given is functional. The method, boiled down:
as §1

The subject of test [20] is Rattus norvegicus. As to the kind of experiment: Antiinflammatory hyperalgesic activity against complete freund's adjuvant-induced mechanical hyperalgesic Sprague-Dawley rat model assessed as reduction in TNF-alpha production in paw skin at 10 mg/kg, ip pretreated with CFA for 24 hrs followed by compound and 1 mg/kg CB2 receptor antagonist, SR144528 administration and measured after 1 hr by ELISA. The format is functional, organism-based. Summed up:
as §1

For test [21], the system named is Rattus norvegicus. The experiment in a line: Antiinflammatory hyperalgesic activity against ip dosed complete freund's adjuvant-induced mechanical hyperalgesic Sprague-Dawley rat model assessed as increase in […] pretreated with CFA for 24 hrs followed by compound administration and measured at 1 hr by analgesiometer analysis. The class given is functional. The method, boiled down:
as §3

In test [22] the test system is Rattus norvegicus. The experiment in a line: Antiinflammatory hyperalgesic activity against complete freund's adjuvant-induced mechanical hyperalgesic Sprague-Dawley rat model assessed as reduction in IL-1 beta production in paw skin at 0.1 mg/kg, ip pretreated with CFA for 24 hrs followed by compound administration and measured after 1 hr by ELISA. The class given is functional, organism-based. The method, boiled down: as §1

In test [23] the test system is Rattus norvegicus. The experiment in a line: Antiinflammatory hyperalgesic activity against ip dosed complete freund's adjuvant-induced mechanical hyperalgesic Sprague-Dawley rat model assessed as decrease in TNF-alpha production in paw skin pretreated with CFA for 24 hrs followed by compound administration and measured after 1 hr by ELISA. The format is functional, organism-based. The method, boiled down:
as §1

pEC50: −log10 of the molar value. Active and inactive are the calls of the source.

Broadly, the pEC50 is −log10 of the EC50, conventionally taken in molar units. For orientation: ED50 means the dose that gives a 50% effect, or the effect in half of the subjects.

Sequence of Cannabinoid receptor 2 (P34972 whole entry, the tested form may be a part): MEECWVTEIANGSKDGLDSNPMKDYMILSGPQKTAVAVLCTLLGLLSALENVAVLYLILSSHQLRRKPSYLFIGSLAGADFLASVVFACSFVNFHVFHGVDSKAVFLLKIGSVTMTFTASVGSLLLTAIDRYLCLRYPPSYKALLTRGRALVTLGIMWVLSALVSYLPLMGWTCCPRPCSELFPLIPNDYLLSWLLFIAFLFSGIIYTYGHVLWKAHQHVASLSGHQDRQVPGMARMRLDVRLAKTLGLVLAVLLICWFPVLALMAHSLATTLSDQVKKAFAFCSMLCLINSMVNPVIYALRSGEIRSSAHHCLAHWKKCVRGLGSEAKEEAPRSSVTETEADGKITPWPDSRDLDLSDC
Sequence of Cannabinoid receptor 1 (P21554 whole entry): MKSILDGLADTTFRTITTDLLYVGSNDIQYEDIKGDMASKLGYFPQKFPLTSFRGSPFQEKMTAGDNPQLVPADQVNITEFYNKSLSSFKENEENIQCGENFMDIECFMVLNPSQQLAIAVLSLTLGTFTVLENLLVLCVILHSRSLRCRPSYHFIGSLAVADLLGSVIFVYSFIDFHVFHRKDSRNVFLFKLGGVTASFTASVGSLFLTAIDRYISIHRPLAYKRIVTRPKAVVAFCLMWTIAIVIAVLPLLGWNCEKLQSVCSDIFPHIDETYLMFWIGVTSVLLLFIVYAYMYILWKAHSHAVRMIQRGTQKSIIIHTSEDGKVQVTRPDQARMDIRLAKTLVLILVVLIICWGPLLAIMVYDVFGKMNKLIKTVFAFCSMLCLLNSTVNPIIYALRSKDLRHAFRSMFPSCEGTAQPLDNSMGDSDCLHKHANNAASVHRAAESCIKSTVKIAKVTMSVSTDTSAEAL

In the case of `Cc1c(CCN2CCOCC2)c2cc(F)ccc2n1C(=O)c1cccc(Cl)c1Cl`, the inhibition entry in test [1], in [5] and in [14] was “Active” each time. In [2], the “Ratio EC50” value is recorded as more than 1000. The inhibition entry in test [3], in test [7] and in test [23] was “Dose-dependent effect” in each case. The outcome in [4], in test [9], in [10], in test [16], in [17] and in test [18] was inactive. For the same compound, the result in [20] and in test [22] was inactive. Further, the pEC50 in test [6] was 7.72; in test [12], 4.53. Moreover, the “fold change (FC)” value in test [8] was 1.9; in test [11] it was 1.3; in [19] it was 1.1. Also, the outcome in test [13] and in [15] was Active. The Activity result in [21] was “Dose-dependent effect”. For the same compound, the ED50 in test [21] amounted to 1.1 mg/kg.
